Here are results for 31 molecules from ChEMBL document CHEMBL1134575, “Synthesis, molecular modeling, and structure-activity relationship of benzophenone-based CAAX-peptidomimetic farnesyltransferase inhibitors” (J Med Chem, 2001).

For orientation: IC50 means the point on the concentration scale where inhibition reaches its midpoint. A high value points to a need for much substance. For orientation: GI50 means the concentration giving 50% growth inhibition. A high value points to lower sensitivity of the cells.

The target in experiment [1] is T1, Farnesyltransferase (Saccharomyces cerevisiae S288c, UniProt P22007+P29703).
T1 sequence (P29703 whole entry): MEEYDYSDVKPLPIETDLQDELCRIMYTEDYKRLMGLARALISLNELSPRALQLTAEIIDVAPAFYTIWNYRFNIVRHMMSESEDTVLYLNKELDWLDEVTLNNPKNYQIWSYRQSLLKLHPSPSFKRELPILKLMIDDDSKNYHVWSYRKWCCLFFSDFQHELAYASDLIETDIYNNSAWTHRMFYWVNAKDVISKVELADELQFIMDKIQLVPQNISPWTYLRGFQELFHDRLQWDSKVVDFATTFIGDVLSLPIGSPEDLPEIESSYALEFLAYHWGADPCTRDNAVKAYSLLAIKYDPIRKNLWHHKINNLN
T1 sequence (P22007 whole entry): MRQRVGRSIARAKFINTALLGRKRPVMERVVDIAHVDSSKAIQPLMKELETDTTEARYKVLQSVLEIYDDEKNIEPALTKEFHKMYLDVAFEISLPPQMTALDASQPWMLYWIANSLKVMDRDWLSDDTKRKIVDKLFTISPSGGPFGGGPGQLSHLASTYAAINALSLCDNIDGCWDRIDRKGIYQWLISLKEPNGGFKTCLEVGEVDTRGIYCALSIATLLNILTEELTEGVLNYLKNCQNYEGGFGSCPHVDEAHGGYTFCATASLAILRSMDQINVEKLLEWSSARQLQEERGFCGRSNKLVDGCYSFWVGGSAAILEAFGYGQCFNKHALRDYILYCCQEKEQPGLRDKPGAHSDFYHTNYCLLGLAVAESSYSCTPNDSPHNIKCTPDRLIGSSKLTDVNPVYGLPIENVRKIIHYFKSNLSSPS
Nature of the experiment: Inhibitory activity against farnesyltransferase. The class given is protein-complex assay. In short, it runs like this: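 Yeast FTase, GST fused at the N-terminus of the β-subunit, expressed in E. coli DH5α and purified on glutathione-agarose. Buffer: 50 mM Tris/HCl pH 7.4, 5 mM MgCl2, 10 μM ZnCl2, 5 mM DTT. Substrates: 7 μM dansyl-GCVLS, 20 μM FPP. Inhibitor in 1% DMSO. IC50 from initial velocities at four or five concentrations, three independent runs, mean ± SD.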

For experiment [2], the system named is K562. In words: Antiproliferative activity against K562 cell line. Format: functional. The note with it: Homo sapiens. In outline:
(§1)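 Suspended human leukaemic lines (K-562, HL-60, THP-1) grown in RPMI 1640 with penicillin/streptomycin and 10% FBS. About 10 000 cells per well in bicarbonate medium without HEPES. Test substances added in serial twofold dilutions (1:2 to 1:1024). Incubation 72 h, 37 °C, 5% CO2, humidified. Cells counted electronically, each count the mean of three. GI50 read where the concentration–response curve crosses 50% of control counts.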

The test system of experiment [3] is HL-60. Nature of the experiment: Antiproliferative activity against HL60 cell line. Format: functional. The note with it: Homo sapiens. In outline: as §1
The subject of experiment [4] is THP-1. Nature of the experiment: Antiproliferative activity against THP-1 cell line. The class given is functional. Conditions: Homo sapiens. In short, it runs like this: as §1

The molecule `N[C@@H](CS)C(=O)Nc1ccc(NC(=O)Cc2ccc([N+](=O)[O-])cc2)c(C(=O)c2ccccc2)c1` returned an IC50 in experiment [1] of 115 nM.

In experiment [1], `CC(CC(=O)Nc1ccc(NC(=O)[C@@H](N)CS)cc1C(=O)c1ccccc1)CC(C)(C)C` (stereo not given in full) gave an IC50 of 8600 nM.

Turning to `N[C@@H](CS)C(=O)Nc1ccc(NC(=O)C(c2ccccc2)c2ccccc2)c(C(=O)c2ccccc2)c1`, in experiment [1], inhibition was half-maximal at 36 nM (IC50). This IC50 is about 240-fold lower than that of the molecule before.

Consider `CC(=O)Nc1ccc(NC(=O)[C@@H](N)CS)cc1C(=O)c1ccccc1`, for which inhibition in experiment [1] was half-maximal at 7600 nM (IC50).

For `N[C@@H](CS)C(=O)Nc1ccc(NC(=O)Cc2ccc(Cl)c(Cl)c2)c(C(=O)c2ccccc2)c1`, half-maximal inhibition in experiment [1] (IC50) was put at 480 nM.

The molecule `N[C@@H](CS)C(=O)Nc1ccc(NC(=O)C(=O)c2ccccc2)c(C(=O)c2ccccc2)c1` registered an IC50 in experiment [1] of 1420 nM.

`COC(=O)CCC(=O)Nc1ccc(NC(=O)[C@@H](N)CS)cc1C(=O)c1ccccc1` had an IC50 in experiment [1] of 1800 nM. This IC50 and that of the molecule before are within 1.5-fold of each other.

In experiment [1], `Cc1ccc(CS(=O)(=O)Nc2ccc(NC(=O)[C@@H](N)CS)cc2C(=O)c2ccccc2)cc1` had an IC50 of 100 nM.

Consider `N[C@@H](CS)C(=O)Nc1ccc(NC(=O)Cc2ccc(Cl)cc2)c(C(=O)c2ccccc2)c1`, for which the IC50 in experiment [1] amounted to 105 nM. This IC50 and that of the molecule before are within 1.5-fold of each other.

Molecule `N[C@@H](CS)C(=O)Nc1ccc(NC(=O)Cc2c(Cl)cccc2Cl)c(C(=O)c2ccccc2)c1` showed an IC50 in experiment [1] of 340 nM.

`N[C@@H](CS)C(=O)Nc1ccc(NC(=O)c2cccc3ccccc23)c(C(=O)c2ccccc2)c1`: in experiment [1], the IC50 worked out at 4600 nM.

In turn, `COC(=O)CCCC(=O)Nc1ccc(NC(=O)[C@@H](N)CS)cc1C(=O)c1ccccc1` registered an IC50 in experiment [1] of 2400 nM.

In experiment [1], `N[C@@H](CS)C(=O)Nc1ccc(NC(=O)Cc2ccc(C(F)(F)F)cc2)c(C(=O)c2ccccc2)c1` returned an IC50 of 725 nM.

As for `N[C@@H](CS)C(=O)Nc1ccc(NC(=O)CCCC(=O)O)c(C(=O)c2ccccc2)c1`, the half-maximal inhibitory concentration (IC50) in experiment [1] turned out to be 550 nM.

`N[C@@H](CS)C(=O)Nc1ccc(NC(=O)Cc2ccccc2)c(C(=O)c2ccccc2)c1` registered an IC50 in experiment [1] of 650 nM.

Molecule `CC(C(=O)Nc1ccc(NC(=O)[C@@H](N)CS)cc1C(=O)c1ccccc1)c1ccccc1` (stereo not given in full) returned an IC50 in experiment [1] of 650 nM.

`N[C@@H](CS)C(=O)Nc1ccc(NC(=O)CCC(=O)O)c(C(=O)c2ccccc2)c1` yielded an IC50 in experiment [1] of 700 nM.

Consider `N[C@@H](CS)C(=O)Nc1ccc(NC(=O)Cc2cccc(Cl)c2Cl)c(C(=O)c2ccccc2)c1`, for which, in experiment [1], inhibition was half-maximal at 420 nM (IC50).

As for `Cc1ccc(CC(=O)Nc2ccc(NC(=O)[C@@H](N)CS)cc2C(=O)c2ccccc2)cc1`, the IC50 in experiment [1] is 77 nM. This molecule returned a GI50 in experiment [2] of 8100 nM.

Molecule `N[C@@H](CS)C(=O)Nc1ccc(NC(=O)c2ccccc2)c(C(=O)c2ccccc2)c1` had an IC50 in experiment [1] of 4780 nM.

`N[C@@H](CS)C(=O)Nc1ccc(NC(=O)Cc2cc(Cl)cc(Cl)c2)c(C(=O)c2ccccc2)c1` came in with a 50% inhibitory concentration (IC50) in experiment [1] of 535 nM.

Regarding `COc1ccc(CC(=O)Nc2ccc(NC(=O)[C@@H](N)CS)cc2C(=O)c2ccccc2)cc1`, the IC50 in experiment [1] was determined as 545 nM.

`N[C@@H](CS)C(=O)Nc1ccc(NC(=O)Cc2cccc3ccccc23)c(C(=O)c2ccccc2)c1` registered an IC50 in experiment [1] of 380 nM.

The molecule `N[C@@H](CS)C(=O)Nc1ccc(NC(=O)CCc2ccccc2)c(C(=O)c2ccccc2)c1` yielded an IC50 in experiment [1] of 1290 nM.

In turn, `N[C@@H](CS)C(=O)Nc1ccc(NC(=O)Cc2cc(Cl)ccc2Cl)c(C(=O)c2ccccc2)c1` yielded an IC50 in experiment [1] of 2400 nM.

Consider `Cc1ccccc1CC(=O)Nc1ccc(NC(=O)[C@@H](N)CS)cc1C(=O)c1ccccc1`, for which the midpoint of inhibition in experiment [1], the IC50, lay at 400 nM. This IC50 is about 6-fold lower than that of the molecule before.

`N[C@@H](CS)C(=O)Nc1ccc(NC(=O)Cc2ccc3ccccc3c2)c(C(=O)c2ccccc2)c1` came in with an IC50 in experiment [1] of 460 nM.

In experiment [1], `Cc1cccc(CC(=O)Nc2ccc(NC(=O)[C@@H](N)CS)cc2C(=O)c2ccccc2)c1` came in with an IC50 of 540 nM. The IC50 values of the last two molecules are within 1.5-fold of each other.

Consider `N[C@@H](CS)C(=O)Nc1ccc(NS(=O)(=O)Cc2ccccc2)c(C(=O)c2ccccc2)c1`, for which the IC50 in experiment [1] is 85 nM.

Turning to `N[C@@H](CS)C(=O)Nc1ccc(NC(=O)Cc2ccc(Cl)cc2Cl)c(C(=O)c2ccccc2)c1`, the midpoint of inhibition in experiment [1], the IC50, lay at 120 nM.

Molecule `N[C@@H](CS)C(=O)Nc1ccc(NC(=O)Cc2ccc(Br)cc2)c(C(=O)c2ccccc2)c1` displayed an IC50 in experiment [1] of 76 nM. For the same molecule, the GI50 in experiment [3] came out at 4200 nM; in experiment [2] it was 7900 nM; in experiment [4], 14900 nM.
